Series [1] can be described thus: Clearance in human liver microsomes at 10 uM after 60 mins by HPLC-MS/MS analysis. Format: ADME.
Series [2] in a line: Clearance in rat liver microsomes at 10 uM after 60 mins by HPLC-MS/MS analysis. Format: ADME.
Series [3] is described as follows: Clearance in mouse liver microsomes at 10 uM after 60 mins by HPLC-MS/MS analysis. The series is classed as ADME.
Series [4] can be described thus: Clearance in Sprague-Dawley rat at 5 mg/kg, iv and 20 mg/kg, po by LC-MS/MS analysis. The series is classed as ADME, organism-based. Particulars: in vivo. The essentials: (§1)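 Rats were dosed i.v. at 5 mpk and orally at 20 mpk. Clearance and oral bioavailability were calculated from mean plasma concentrations of 2 rats.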
Series [5] can be described thus: Oral bioavailability in Sprague-Dawley rat at 20 mg/kg by LC-MS/MS analysis. The series is classed as ADME, organism-based. Conditions: in vivo. The essentials:
as §1

Series [6] in a line: Ratio of drug level in brain to plasma in Sprague-Dawley rat at 5 mg/kg, iv after 30 mins by LC-MS/MS analysis. Set-up: dose 5 mg/kg, route intravenous. Particulars: read-out: BPR. The series is classed as ADME, organism-based. The essentials:
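Brain and plasma were sampled at a single point 30 min after the i.v. 5 mpk dose. The ratio was calculated from mean concentrations of 2 rats.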

Series [7] can be described thus: Retention time of the compound by LC-MS analysis. Format: physicochemical. The essentials:
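Eluents were water and acetonitrile, each with TFA, run as a 5 to 95% acetonitrile gradient over 1.5 min at 1.5 mL/min. Capillary voltage was 3.5 kV and fragmentor voltage 50 V.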

Series [8] addresses GABA-A receptor; agonist GABA site. The series is described as follows: Positive allosteric modulation of recombinant alpha4beta3delta GABAA receptor (unknown origin) expressed in CHO cells assessed as potentiation of GABA-induced channel current treated for 30 s prior to GABA stimulation for 2s by manual patch assay. The series is classed as cell-based, Homo sapiens.
Series [9] has as its target GABA-A receptor; anion channel. The series is described as follows: Displacement of [3H]TBPS from GABAA receptor in Sprague-Dawley rat brain cortical membrane after 90 mins by liquid scintillation spectrometry.
The target in series [10] is GABA-A receptor; agonist GABA site. The series is described as follows: Positive allosteric modulation of recombinant alpha1beta2gamma2 GABAA receptor (unknown origin) expressed in LTK cells assessed as potentiation of GABA-induced channel current treated for 30 s prior to GABA stimulation for 2s by Q-patch assay. Format: cell-based, Homo sapiens.
The target in series [11] is GABA-A receptor; alpha-1/beta-2/gamma-2 (Homo sapiens) (UniProt P14867+P47870+P18507). Description: Selectivity ratio of EC50 for recombinant alpha1beta2gamma2 GABAA receptor (unknown origin) expressed in LTK cells to EC50 for recombinant alpha4beta3delta GABAA receptor (unknown origin) expressed in CHO cells. Format: cell-based.
Series [12] can be described thus: Lipophilicity, log D of the compound at 20 uM at pH 7.4 by HPLC-MS/MS analysis. The series is classed as physicochemical. Particulars: buffer.
Series [13] can be described thus: Aqueous solubility of the compound at pH 7.4 by HPLC-MS/MS analysis. Format: physicochemical. Conditions: buffer.

≈ marks a conversion by molar mass, not a printed value.

Consider 5 molecules from ChEMBL document CHEMBL3425450, “Neuroactive Steroids. 1. Positive Allosteric Modulators of the (γ-Aminobutyric Acid)A Receptor: Structure-Activity Relationships of Heterocyclic Substitution at C-21” (J Med Chem, 2015).

`C[C@@]1(O)CC[C@H]2[C@H](CC[C@@H]3[C@@H]2CC[C@]2(C)[C@@H](C(=O)Cn4cc5ccncc5n4)CC[C@@H]32)C1`: the results for the CLhep predicted at 10 µM in [1], in series [2] and in series [3] were 4.5 mL/min/kg, 55.7 mL/min/kg and 33.8 mL/min/kg, respectively. This molecule showed a clearance in series [4] of 58.3 mL/min/kg. For the same molecule, in series [5], the bioavailability stood at 40%. In addition, the Kp at 0.5 h in series [6] came out at 2.1. This molecule came in with a Retention_time in series [7] of 0.75 min. For the same molecule, the EC50 in series [8] was 178 nM; in series [10], more than 3000 nM. The molecule also showed an IC50 in [9] of 16 nM. Besides, the Ratio EC50 in [11] is more than 17. In [12], the log distribution coefficient (logD) at 20 µM was found to be 4.7. Besides, the concentration in solution in series [13] (solubility) was 1.2 µM (≈ 0.523 µg/mL).

Turning to `C[C@@]1(O)CC[C@H]2[C@H](CC[C@@H]3[C@@H]2CC[C@]2(C)[C@@H](C(=O)Cn4cc5ncccc5n4)CC[C@@H]32)C1`, the CLhep predicted at 10 µM in [1] was 4.5 mL/min/kg; in series [2], 55.7 mL/min/kg; in series [3], 60 mL/min/kg. This molecule also gave a clearance in series [4] of 73.3 mL/min/kg. Also, in series [5], the bioavailability was 1.5%. For the same molecule, in series [6], the Kp at 0.5 h came out at 1.3. The molecule also showed a Retention_time in series [7] of 0.81 min. Moreover, the EC50 in series [8] was 343 nM; in [10] it was more than 3000 nM. In series [9], this molecule showed an IC50 of 6 nM. In addition, in series [11], the Ratio EC50 was more than 8. Besides, the logD at 20 µM in series [12] stood at 4.7. The molecule also came in with a solubility in series [13] of 12.4 µM (≈ 5.4 µg/mL).

In the case of `C[C@@]1(O)CC[C@H]2[C@H](CC[C@@H]3[C@@H]2CC[C@]2(C)[C@@H](C(=O)Cn4nccn4)CC[C@@H]32)C1`, the CLhep predicted at 10 µM in series [1] was 3.17 mL/min/kg; in series [2] it was 45 mL/min/kg; in series [3], 67.5 mL/min/kg. In series [4], the clearance was 38.3 mL/min/kg. The same molecule had a bioavailability in series [5] of 27%. For the same molecule, in series [6], the Kp at 0.5 h turned out to be 1.8. In series [7], this molecule yielded a Retention_time of 0.87 min. Moreover, the EC50 in series [8] was 240 nM; in series [10] it was 125 nM. In series [9], the IC50 was determined as 11 nM. In addition, in series [12], the logD at 20 µM turned out to be 4.6. Besides, the solubility in series [13] worked out at 7.3 µM (≈ 2.81 µg/mL).

Turning to `C[C@@]1(O)CC[C@H]2[C@@H](CC[C@@H]3[C@@H]2CC[C@]2(C)[C@@H](C(=O)Cn4ncnn4)CC[C@@H]32)C1`, the figures for the CLhep predicted at 10 µM in [1], in series [2] and in series [3] were 1.67 mL/min/kg, 14.3 mL/min/kg and 33.8 mL/min/kg, respectively. This molecule also gave a clearance in [4] of 8.33 mL/min/kg. This molecule also registered a bioavailability in [5] of 67%. The Kp at 0.5 h in series [6] was 2. In series [7], this molecule showed a Retention_time of 0.88 min. The concentration for a half-maximal effect (EC50) in series [8] was found to be 292 nM; in [10] it was 945 nM. In series [9], this molecule came in with a half-maximal inhibitory concentration (IC50) of 31 nM. Further, in series [12], the pH-dependent lipophilicity (logD) at 20 µM turned out to be 4.5. Besides, the solubility in [13] was found to be 0.9 µM (≈ 0.348 µg/mL).

As to `C[C@@]1(O)CC[C@H]2[C@H](CC[C@@H]3[C@@H]2CC[C@]2(C)[C@@H](C(=O)Cn4ncnn4)CC[C@@H]32)C1`, the CLhep predicted at 10 µM in series [1] is 5.5 mL/min/kg; in [2], 39.3 mL/min/kg; in series [3], 67.5 mL/min/kg. For the same molecule, the clearance in series [4] was 18.3 mL/min/kg. In series [5], this molecule had a bioavailability of 41%. For the same molecule, the Kp at 0.5 h in series [6] was found to be 2.3. Besides, in [7], the Retention_time was determined as 0.87 min. Besides, the EC50 in [8] was determined as 345 nM; in series [10], 1150 nM. The molecule also had an IC50 in [9] of 6 nM. In series [12], this molecule registered a logD at 20 µM of 4.5. In [13], this molecule registered a solubility of 2.5 µM (≈ 0.966 µg/mL).
